# Screens (PubChem BioAssay)
# Rows were chosen to be rich in hits. Some 2.3% of all compounds tested hit in one or more screens of this group.
# core dimer inh – blocks dimerization of HCV core protein; TR-FRET GST/Flag-core106 dimerization, 1536-well; inhibition, % at 5 µM; 0.33% of 300,000 active; AID 1899;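 active means inhibition above the mean of all tested compounds plus 3 SD, set per screening campaign, cut at about 45% in these data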
#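 Material: GST/Flag-tagged HCV core106 proteins. Incubation: 4 h, 22.5 °C incubation. Read-out basis: inhibition (%) from 671 over 617 nm ratio. Measured by: TR-FRET, excitation 340 nm, emission 617 and 671 nm.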
# GPR7 antagonist – human neuropeptides B/W receptor 1 antagonism | GPR7-expressing cells, fluorescence antagonist assay | inhibition, % at 4.4 µM | 1.1% of 290,000 active | AID 1861; in the data active means inhibition above about 16%, passing the limit was not always enough;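 further: cells stimulated with the agonist NPW; 0% = agonist with vehicle and 100% = vehicle without agonist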
# HCV NS3 hel inh – HCV NS3 helicase inhibition; NS3 helicase DNA unwinding, Cy5 molecular beacon fluorescence; inhibition, % at 10.9 µM; 0.56% of 290,000 active; AID 1800;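 active means inhibition above the mean of all tested compounds plus 3 SD, set per campaign, cut at about 35% in these data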;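 further: 0% = DMSO wells and 100% = thioflavine S control wells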
#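 Compound dosing – single dose, 10.9 µM nominal final, DMSO 0.8% final · System – NS3 helicase fragment of HCV · Buffer or medium – MOPS pH 6.5, MgCl2, DTT, Tween20, BSA · Signal – Cy5 beacon fluorescence read at start and 1 h · Also added – annealed dual-labelled DNA beacon duplex, ATP-started · Schedule – 1 h at 25 °C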
# ZTA DNA inh – counter-screen for EBNA-1 inhibitors: inhibitors of Epstein-Barr virus ZTA | P03206 | ZTA-DNA binding, fluorescence polarization | 0.15% of 320,000 active | AID 2234 | inhibition, % at 11 µM; in the data active means inhibition above about 33%
# Target sequence (P03206 whole entry, looked up): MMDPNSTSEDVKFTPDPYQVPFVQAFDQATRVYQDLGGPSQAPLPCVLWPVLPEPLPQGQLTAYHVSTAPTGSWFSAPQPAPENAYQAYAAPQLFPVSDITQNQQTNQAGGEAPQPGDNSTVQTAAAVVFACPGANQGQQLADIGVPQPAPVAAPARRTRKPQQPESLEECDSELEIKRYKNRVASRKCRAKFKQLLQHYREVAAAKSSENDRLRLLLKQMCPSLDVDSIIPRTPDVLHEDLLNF
# EBNA-1 inhibitor – blocks EBNA-1 binding to DNA; AID 1950; EBNA-1 DNA binding, fluorescence polarization; 0.34% of 300,000 active; inhibition, % at 14.8 µM; in the data active means inhibition above about 28%
# EBV gp42 inh – inhibitors of Epstein-Barr virus glycoprotein 42. Q1HVG2. Fluorescence polarization binding assay, mP read-out. inhibition, % (tested at 21.74 µM). 0.42% of 220,000 active; in the data active means inhibition above about 50%
# Target sequence (Q1HVG2 whole entry, looked up): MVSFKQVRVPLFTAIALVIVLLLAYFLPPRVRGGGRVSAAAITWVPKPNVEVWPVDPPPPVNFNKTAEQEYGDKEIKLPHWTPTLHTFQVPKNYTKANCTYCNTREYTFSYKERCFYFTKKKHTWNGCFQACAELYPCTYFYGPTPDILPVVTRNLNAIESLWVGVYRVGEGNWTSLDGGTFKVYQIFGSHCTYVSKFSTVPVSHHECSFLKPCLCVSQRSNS
# NS3 hel confirm – HCV NS3 helicase inhibition, confirmation assay. shares compounds with HCV NS3 hel inh. NS3 helicase DNA unwinding, Cy5 molecular beacon fluorescence. inhibition, % at 10.9 µM. 31% of 1,600 active. AID 1943;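 active means inhibition above the mean of all tested compounds plus 3 SD, cutoff set per campaign, cut at about 36% in these data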
# FID counter trip – displaces DNA intercalator in HCV helicase counter-screen; shares compounds with HCV NS3 hel inh; DNA fluorescent intercalator displacement, fluorescence; inhibition, % at 7.9 µM; 4% of 1,600 active; AID 1945; in the data active means inhibition above about 37%;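 further: 0% = vehicle and 100% = reference compound; higher means more displacement of ethidium bromide from the DNA hairpin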
# * hit, by the source's call; nt = not tested or not shown.
SMILES,core dimer inh,GPR7 antagonist,HCV NS3 hel inh,ZTA DNA inh,EBNA-1 inhibitor,EBV gp42 inh,others
CCC(=NCc1cccnc1)c1c(O)n(-c2ccc(C)cc2)c(=O)[nH]c1=O,-2,-2,-1,-13,-12,-4,
Cn1cccc1/C=C1/C(=O)NC(=S)N(Cc2ccc(F)cc2)C1=O,66*,-10,45*,4,18,1,NS3 hel confirm=78*;FID counter trip=18
O=c1c2cc(Br)ccc2[nH]c(=S)n1-c1ccccc1,-1,29*,1,1,0,-12,
O=C(O)c1ccccc1NC(=O)N1C[C@H]2C[C@@H](C1)c1cccc(=O)n1C2,0,-8,42*,10,-6,nt,NS3 hel confirm=-9;FID counter trip=8
CN(CC1COc2ccccc2O1)c1nc(-c2cccnc2)nc2ccccc12 (configuration not stated),15,2,-6,-6,-9,5,
O=c1[nH]c(=O)n(CCC2=CCCCC2)c(O)c1/C=N/N1CCOCC1,-7,-4,35,-13,7,-23,
O=c1[nH]c(=S)n(-c2ccc(F)cc2)c(O)c1/C=N/N1CCOCC1,-2,-14,21,-7,-10,-15,
COc1ccc(CCC(=O)NCCc2cnc[nH]2)cc1,-4,-10,8,1,-7,nt,
CCN(CC)c1ccc(N=Cc2c(O)n(-c3ccc(Cl)cc3)c(=O)[nH]c2=O)cc1,13,-11,7,-9,-4,46,
O=C(Cn1nc(-c2ccc(Cl)cc2)ccc1=O)N1CCC2(CC1)OCCO2,-3,-21,-12,-11,-1,-2,
Cc1cc2c(C(C)C)c(O)c(O)c(C=O)c2c(O)c1-c1c(C)cc2c(C(C)C)c(O)c(O)c(C=O)c2c1O,nt,-14,37*,nt,nt,15,
Cc1c(N=Cc2c(O)n(Cc3ccco3)c(=O)[nH]c2=O)c(=O)n(-c2ccccc2)n1C,0,-3,5,5,3,0,
COc1c(/C=C2/C(=O)NC(=O)N(C)C2=O)c(CCN(C)C(=O)c2ccccc2)cc2c1OCO2,1,6,20,-13,1,nt,
O=c1cccc2n1CC1CC2CN(c2ncnc3c2cnn3-c2ccccc2)C1 (configuration not stated),-10,-8,6,-20,3,-21,
CN1CCC(=O)N(CCN=[N+]=[N-])CC1,6,-4,25,6,4,nt,
OCC[n+]1c2ccccc2nc2ccc(N3CCOCC3)cc21,-76,-10,25,115*,84*,-7,
Cc1cc(C=C2C(=O)NC(=S)NC2=O)c(C)n1-c1ccc2c(c1)OCO2,21,1,16,7,1,61*,
O=c1[nH]c(=S)n(CCC2=CCCCC2)c(O)c1/C=N/N1CCOCC1,9,-10,41*,4,-1,-15,NS3 hel confirm=-8;FID counter trip=11
Cc1ccc(N=C(N(C)C)P(=O)(N(C)C)N(C)C)cc1,-7,-2,-16,8,1,-10,
CN[C@H]1C[C@H]2O[C@@](C)([C@H]1OC)n1c3ccccc3c3c4c(c5c6ccccc6n2c5c31)C(=O)NC4,6,30*,-83,-7,-1,-5,
O=c1[nH]c(=S)n(-c2ccccc2F)c(O)c1C=Nc1ccc(N2CCOCC2)cc1,2,-8,54*,45*,13,31,NS3 hel confirm=18;FID counter trip=-24
Nc1ccc2nonc2c1[N+](=O)[O-],-4,-12,-2,-13,-2,194*,
Cc1cc(C=C2C(=O)NC(=O)NC2=O)c(C)n1-c1ccc2c(c1)OCO2,9,0,0,-2,4,1,
CC(C)(O)[C@H]1O[C@H]2CC[C@@]3(C)[C@@](O)(CC[C@H]4Cc5c([nH]c6ccccc56)[C@@]43C)C2=CC1=O,-11,22,-27,-14,-21,53*,
CCN(CC)C(=O)c1ccc(N(Cc2ccccc2)S(C)(=O)=O)cc1,nt,2,-3,nt,nt,nt,
SMILES,core dimer inh,GPR7 antagonist,HCV NS3 hel inh,ZTA DNA inh,EBNA-1 inhibitor,EBV gp42 inh,others
CN1CCc2cc3c(c4c2C1Cc1ccccc1-4)OCO3 (configuration not stated),12,-7,44*,-11,0,nt,NS3 hel confirm=-6;FID counter trip=82*
O=C1NC(=O)C(=Cc2ccc(-c3cc(Cl)ccc3[N+](=O)[O-])o2)C(=O)N1,nt,-9,14,nt,nt,6,
Cc1nc2ccc(P(=O)(O)O)cc2s1,6,-10,7,6,2,-8,
CCN(CC)C(=O)c1ccc2c(c1)C1C=CCC1C(C(=O)O)N2 (configuration not stated),nt,-1,42*,nt,nt,nt,NS3 hel confirm=86*;FID counter trip=-3
CCC(C)N1C(=O)/C(=C/c2ccc3c(c2)CCN3CCCCl)C(=O)NC1=S (configuration not stated),72*,-1,22,7,3,1,
CCOc1cccc(N2C(=O)CC(=O)NC2=O)c1,-4,-15,59*,8,4,6,NS3 hel confirm=-22;FID counter trip=3
O=C1NC(=O)C2=Cc3ccc(O)cc3OC2(O)N1 (configuration not stated),nt,5,-1,nt,nt,90*,
COC(=O)C1=C(c2ccc3ccccc3c2)C[C@@H]2CC[C@H]1N2C(=O)NC(C)C,nt,nt,nt,7,nt,nt,
ClCCN1CCN(c2ccnc3cc(Cl)ccc23)CC1,5,-12,-15,12,-7,nt,
NNC(=O)CN1C(=O)CN=C(c2ccccc2)c2cc(Br)ccc21,-4,-11,54*,3,-2,0,NS3 hel confirm=-14;FID counter trip=-29
c1ccc2sc(C3CCNCC3)nc2c1,nt,-5,-4,nt,nt,nt,
Cc1cc(C)cc(-n2c(O)c(C=Nc3ccc(N4CCOCC4)cc3)c(=O)[nH]c2=S)c1,8,-7,15,12,-8,58*,
CCc1ccc(N2C(=O)NC(=O)/C(=C\C=C\c3ccco3)C2=O)cc1,6,-4,0,29,8,-49,
COc1ccc(C(O)C(C)NC(C)C(O)c2ccc(OC)cc2)cc1 (configuration not stated),-5,nt,nt,0,11,nt,
CN(C)c1ccc(N=Cc2c(O)n(CCC3=CCCCC3)c(=O)[nH]c2=O)cc1,2,-5,40*,-5,-10,-85,NS3 hel confirm=-1;FID counter trip=-8
O=C1NC(=O)C(=Cc2ccc(-c3ccccc3[N+](=O)[O-])o2)C(=O)N1,1,16,45*,3,-14,-13,NS3 hel confirm=-22;FID counter trip=20
O=C(O)c1ccccc1-c1ccc(C=C2C(=O)N(c3ccccc3)C(=S)N(c3ccccc3)C2=O)o1,10,12,42*,16,9,nt,NS3 hel confirm=69*;FID counter trip=9
NS(=O)(=O)c1ccc(-c2ccc(C=C3C(=O)NC(=O)NC3=O)o2)cc1,10,-4,26,-14,-3,nt,
Cc1cc(C)cc(N2C(=O)NC(=O)/C(=C\C=C\c3ccco3)C2=O)c1,6,3,54*,11,5,-171,NS3 hel confirm=24;FID counter trip=6
